In PMC5483893 (Journal of Medicinal Chemistry, 2017):

Assays:
[1] = test system: acetylated α-tubulin (AcTub) in QBI-293 cells; assay: Acetyl-tubulin assay; assay type: cell-based; details: for shape of concentration–response in the AcTub assay: comparison of 1 and 10 μM
Outline: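 QBI-293 cells kept at 37 °C, 5% CO₂, trypsinised and plated at 6 × 10⁵ cells/well, then exposed overnight-later to vehicle (DMSO) or test compound for 4 h. Lysis in RIPA with protease inhibitors, 1 mM PMSF and 1 μM TSA; 100000g spin, 30 min, 4 °C. BCA protein, then AcTub ELISA. Fold-change versus vehicle, at least triplicate, two-tailed unpaired t test.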

[2] = test system: total α-tubulin in QBI-293 cells; assay: Total α-tubulin ELISA; assay type: cell-based; details: at doses typically required to induce an elevation in AcTub
Outline: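 QBI-293 cells were plated at 6 × 10⁵ cells/well, grown overnight at 37 °C and 5% CO₂, then given fresh medium with vehicle (DMSO) or 1 and 10 μM test compound for 4 h. Lysis was in RIPA with protease inhibitors, 1 mM PMSF and 1 μM TSA, followed by 100000g for 30 min at 4 °C. Supernatant was BCA-normalized and α-tubulin measured by ELISA as fold-change versus vehicle. Samples were run at least in triplicate; significance was by two-tailed unpaired t test.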

[3] = test system: COX-derived PGD2 and PGE2 in RBL-1 cells; assay type: cell-based, rat

COc1cc(F)c(-c2c(Cl)nc(C)n2-c2ccc(Cl)cc2)c(F)c1 [Compound 2, 4-Chloro-1-(4-chlorophenyl)-5-(2,6-difluoro-4-methoxyphenyl)-2-methyl-1H-imidazole]
shape of concentration–response in the AcTub assay [1]: bell-shaped concentration–response relationship
effect on total α-tubulin levels [2]: cause a significant reduction in total α-tubulin levels

COc1ccc(-c2cncn2-c2ccc(Cl)cc2)cc1 [Compound 51, 1-(4-Chlorophenyl)-5-(4-methoxyphenyl)-1H-imidazole]
MT activity (AcTub increase), inactive compounds ([1]; QBI-293 cells, 1 and 10 μM): essentially devoid of MT activity
inhibition of the combined PGD2/PGE2 synthesis ([3]; RBL-1 cell assay, tested at 10 μM): near complete inhibition

COc1cc(F)c(-c2c(Cl)nc(Cl)n2-c2ccc(Cl)cc2)c(F)c1 [Compound 58, 2,4-Dichloro-1-(4-chlorophenyl)-5-(2,6-difluoro-4-methoxyphenyl)-1H-imidazole]
shape of concentration–response in the AcTub assay [1]: bell-shaped concentration–response relationship
effect on total α-tubulin levels [2]: cause a significant reduction in total α-tubulin levels

Cc1ccc(F)c(-c2cnc(Cl)n2-c2ccc(Cl)cc2)c1F [Compound 63, 2-Chloro-1-(4-chlorophenyl)-5-(2,6-difluoro-3-methylphenyl)-1H-imidazole]
effect on total α-tubulin levels [2]: cause a significant reduction in total α-tubulin levels

Cc1nc(Cl)c(-c2c(F)ccc(Cl)c2F)n1-c1ccc(Cl)cc1 [Compound 65, 4-Chloro-5-(3-chloro-2,6-difluorophenyl)-1-(4-chlorophenyl)-2-methyl-1H-imidazole]
effect on total α-tubulin levels [2]: cause a significant reduction in total α-tubulin levels

Fc1ccc(Cl)c(F)c1-c1cnc(Cl)n1-c1ccc(Cl)cc1 [Compound 66, 2-Chloro-5-(3-chloro-2,6-difluorophenyl)-1-(4-chlorophenyl)-1H-imidazole]
effect on total α-tubulin levels [2]: cause a significant reduction in total α-tubulin levels

Cc1nc(Cl)c(-c2c(F)ccc(F)c2F)n1-c1ccc(Cl)c(F)c1 [Compound 71, 4-Chloro-1-(4-chloro-3-fluorophenyl)-2-methyl-5-(2,3,6-trifluorophenyl)-1H-imidazole]
shape of concentration–response in the AcTub assay [1]: bell-shaped concentration–response relationship
effect on total α-tubulin levels [2]: cause a significant reduction in total α-tubulin levels

Fc1cc(F)c(-c2c(Cl)ncn2-c2ccc(Cl)nc2)c(F)c1 [Compound 73, 2-Chloro-5-(4-chloro-5-(2,4,6-trifluorophenyl)-1H-imidazol-1-yl)pyridine]
effect on total α-tubulin levels [2]: cause a significant reduction in total α-tubulin levels

Cc1nc(Cl)c(-c2c(F)cccc2F)n1-c1ccc(Cl)cc1 [Compound 85, 4-Chloro-1-(4-chlorophenyl)-5-(2,6-difluorophenyl)-2-methyl-1H-imidazole]
effect on total α-tubulin levels [2]: cause a significant reduction in total α-tubulin levels

Fc1cccc(F)c1-c1c(Cl)nc(Cl)n1-c1ccccc1Cl [Compound 104, 2,4-Dichloro-1-(2-chlorophenyl)-5-(2,6-difluorophenyl)-1H-imidazole]
elevation in AcTub without decrease of α-tubulin ([1]; 1 or 10 μM): produce an elevation in AcTub at 1 or 10 μM without decreasing α-tubulin level
inhibition in the PGD2/PGE2 assay ([3]; RBL-1 cells): > 50%
